Laboratory results reported in PubChem BioAssay.
The source made the active and inactive calls.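 Rule for the calls, unless noted: active = Her2 level under about 52% in both replicate screens, with viability over 70% of control (limit read from the data); inconclusive = Her2 under the limit in one screen only, or viability under 70%; inactive = Her2 level above the set limit.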

Legend:
[1] = Her2 expression decrease, cell viability multiplex – SKBR3 breast tumor cells, AlphaScreen, ATP viability, primary screen (AID 461); conditions: SKBR3 Her2 protein level, 18-24 h, measured here: SKBR3 viability, ATP luminescence, at 10 µM;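 for Her2 level: lower value means less Her2 protein in the cells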;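 for viability: percent of carrier control wells set as 100% viability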
[2] = molecular target: Receptor tyrosine-protein kinase erbB-2 (Homo sapiens) (UniProt P04626); test: as above; conditions: 18-24 h, at 10 µM, stronger effect = lower value
[3] = reduced viability of SK-BR-3 breast cancer cells – cell-based, 24 h, human, pilot screen (AID 572;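 active = viability at or below 10% of carrier control in both of two separate runs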;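 note: compound exposure lasted between 18 and 24 h rather than exactly 24 h; 100% = carrier-treated control wells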); conditions: SK-BR-3 viability, CellTiter-Glo luminescence, at 10 µM, stronger effect = lower value
[4] = HUVEC growth inhibition – cell-based, human, primary screen (AID 575;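 active = viability at or below 30% in both replicate assays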;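 note: 100% = median of untreated cell wells with 0.1% DMSO on each plate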); conditions: HUVEC proliferation, CellTiter-Glo luminescence, 72 h; at 10 µM; stronger effect = lower value
In short: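 Material: primary human umbilical vein endothelial cells / Schedule: 72 h exposure, 37 °C, 5% CO2, 30 min RT equilibration / Signal: ATP-based CellTiter-Glo luminescent read / Read-out basis: percent of median DMSO-control luminescence / Control set: 32 DMSO-only cell-control wells (high), 32 MePR drug-control wells (low) per plate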

[5] = H69AR cell proliferation blockers – human, duplicate replicates, primary screen (AID 580;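 active = viability at or under a set limit in both replicates, limit being median viability minus 3 SD, cut at about 48% in these data, passing the limit was not always enough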;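 note: 100% = mean luminescence of untreated wells and 0% = no signal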); conditions: H69AR lung tumor cells viability, ATP luminescence, 72 h; at 10 µM; stronger effect = lower value
[6] = MRP1 drug-resistance reversers in H69AR cells – cell-based, doxorubicin co-treatment, pilot screen (AID 601;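 active = viability loss from added drug above about 55%, and viability with drug at most 40%, in both replicates, limit read from the data, passing the limit was not always enough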); conditions: CellTiter-Glo, 72 h, at 10 µM; for differential viability (reversal): stronger effect = higher value
[7] = yeast transport mutant growth inhibition pilot in 384-well plates, post-Golgi transport modulator project (AID 636; in the data active = inhibition above about 31%); conditions: absorbance 615 nm, about 18 h, stronger effect = higher value
[8] = growth suppression of yeast trafficking mutant, preliminary HTS, modulators of trafficking downstream of Golgi apparatus project, 1536-format plate, OD 615 nm (AID 637; in the data active = inhibition above about 30%); conditions: yeast transport mutant growth, absorbance 615 nm, 18 h; stronger effect = higher value
[9] = H69AR cells + 2 uM doxorubicin, measured here: viability with 2 uM doxorubicin, stronger effect = lower value
[10] = H69AR cells, compound alone cytotoxicity

Receptor tyrosine-protein kinase erbB-2 (Homo sapiens), sequence (P04626 whole entry, looked up): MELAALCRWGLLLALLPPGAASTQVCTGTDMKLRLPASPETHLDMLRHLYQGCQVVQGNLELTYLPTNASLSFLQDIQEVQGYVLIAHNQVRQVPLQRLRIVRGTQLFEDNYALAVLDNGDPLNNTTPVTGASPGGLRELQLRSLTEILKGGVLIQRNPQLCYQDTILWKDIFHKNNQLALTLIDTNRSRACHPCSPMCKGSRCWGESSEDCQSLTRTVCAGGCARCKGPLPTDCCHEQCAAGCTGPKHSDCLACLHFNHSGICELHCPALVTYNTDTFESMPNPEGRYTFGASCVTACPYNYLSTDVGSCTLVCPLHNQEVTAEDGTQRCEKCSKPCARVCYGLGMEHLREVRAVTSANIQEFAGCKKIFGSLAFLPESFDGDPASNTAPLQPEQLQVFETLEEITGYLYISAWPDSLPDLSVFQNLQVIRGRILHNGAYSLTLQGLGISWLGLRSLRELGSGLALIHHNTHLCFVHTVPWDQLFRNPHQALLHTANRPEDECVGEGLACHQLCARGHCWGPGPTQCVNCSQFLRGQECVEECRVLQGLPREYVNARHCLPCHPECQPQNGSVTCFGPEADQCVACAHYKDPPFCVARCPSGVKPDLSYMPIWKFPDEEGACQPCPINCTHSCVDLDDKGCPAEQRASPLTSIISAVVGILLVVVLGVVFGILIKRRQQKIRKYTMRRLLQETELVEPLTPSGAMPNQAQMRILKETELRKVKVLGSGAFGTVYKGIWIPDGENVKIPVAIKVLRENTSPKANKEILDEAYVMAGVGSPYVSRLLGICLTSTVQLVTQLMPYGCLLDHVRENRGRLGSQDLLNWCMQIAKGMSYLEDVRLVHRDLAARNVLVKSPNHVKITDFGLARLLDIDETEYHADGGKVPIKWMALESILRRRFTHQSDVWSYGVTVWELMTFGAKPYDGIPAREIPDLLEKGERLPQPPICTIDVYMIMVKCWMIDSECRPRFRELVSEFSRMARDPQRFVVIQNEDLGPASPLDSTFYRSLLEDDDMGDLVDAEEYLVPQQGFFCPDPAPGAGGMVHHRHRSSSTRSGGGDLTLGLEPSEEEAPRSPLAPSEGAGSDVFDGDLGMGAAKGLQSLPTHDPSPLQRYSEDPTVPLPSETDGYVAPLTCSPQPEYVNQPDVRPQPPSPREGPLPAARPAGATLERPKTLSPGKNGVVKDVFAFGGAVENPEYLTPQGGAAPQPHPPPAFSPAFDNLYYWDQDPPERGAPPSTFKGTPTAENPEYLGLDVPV

Row | Structure (SMILES) | viability [1] | Her2 level [2] | viability [3] | viability [4] | viability [5] | differential viability (reversal) ([6]; H69AR cells + 2 uM doxorubicin) | viability [6, 9] | viability [6, 10] | inhibition [7] | inhibition [8]
1 | Cc1ccc(S(=O)(=O)N2CCC(C(=O)N3CCC[C@H]3C(=O)NCc3ccccc3)CC2)cc1 | 117% | 103% (inactive) | 117% (inactive) | 101% (inactive) | 90.8% (inactive) | -5.42% (inactive) | 96.2% | 90.8% | -4.81% (inactive) | -0.66% (inactive)
2 | CN(Cc1ccco1)C(=O)Cn1c(=O)oc2cc(S(=O)(=O)NCc3ccccc3)ccc21 | 92% | 85.5% (inactive) | 92% (inactive) | 96.4% (inactive) | 89.8% (inactive) | -3.67% (inactive) | 93.4% | 89.8% | -2.67% (inactive) | 1.8% (inactive)
3 | CCCc1[nH]nc2c1C(c1cccc(OC(=O)c3ccco3)c1)C(C#N)=C(N)O2 (stereo not given) | 93.5% | 72% (inactive) | 93.5% (inactive) | 81.6% (inactive) | 95.3% (inactive) | 1.18% (inactive) | 94.1% | 95.3% | -3.16% (inactive) | -1.11% (inactive)
4 | O=c1[nH]c(CN2CCN(Cc3ccccc3)CC2)nc2sc3c(c12)CCC3 | 96% | 87.5% (inactive) | 96% (inactive) | 98.9% (inactive) | 87.9% (inactive) | 0.67% (inactive) | 87.3% | 87.9% | -4.86% (inactive) | 2.06% (inactive)
5 | CCOc1ccc(C(C)=O)cc1COc1ccc(-n2cnnn2)cc1 | 99% | 108% (inactive) | 99% (inactive) | 111% (inactive) | 77.2% (inactive) | -2.58% (inactive) | 79.8% | 77.2% | -4% (inactive) | -8.52% (inactive)
6 | COc1ccc(C2/C(=C(/O)c3ccccc3)C(=O)C(=O)N2C)cc1 (stereo not given) | 102% | 83.5% (inactive) | 102% (inactive) | 107% (inactive) | 101% (inactive) | 3% (inactive) | 98.1% | 101% | -7.84% (inactive) | 1.97% (inactive)
7 | CC1=Nn2c(nnc2-c2ccccn2)SC1 | 94% | 104% (inactive) | 94% (inactive) | 88.7% (inactive) | 99.5% (inactive) | 11.3% (inactive) | 88.2% | 99.5% | -4.4% (inactive) | -1.9% (inactive)
8 | C=CCn1c(SCC(=O)O)nnc1-c1cccc(Cl)c1 | 116% | 107% (inactive) | 116% (inactive) | 103% (inactive) | 109% (inactive) | 12.6% (inactive) | 96.3% | 109% | -5.19% (inactive) | -3.67% (inactive)
9 | O=C(c1ccc(-c2ccccc2)cc1)N1CCN(c2ncccn2)CC1 | 91% | 96.5% (inactive) | 91% (inactive) | 94.6% (inactive) | 103% (inactive) | 12.7% (inactive) | 90.5% | 103% | -9.32% (inactive) | 6.39% (inactive)
10 | C=CCn1c2ccccc2c2nnc(SCC(=O)NC(C(=O)OC)C(C)C)nc21 (stereo not given) | 112% | 96% (inactive) | 112% (inactive) | 83.5% (inactive) | 76.8% (inactive) | 2.25% (inactive) | 74.5% | 76.8% | -3.12% (inactive) | -4.26% (inactive)
11 | CC1=C(C#N)C(=O)NC(C)(C)C1 | 114% | 102% (inactive) | 114% (inactive) | 91.8% (inactive) | 89.3% (inactive) | 3.02% (inactive) | 86.3% | 89.3% | -6% (inactive) | 1.8% (inactive)
12 | CC(C)N(C(=O)CSc1nnc(NC(=O)C2CCC2)s1)C(C)C | 82.5% | 90.5% (inactive) | 82.5% (inactive) | 90.4% (inactive) | 92.9% (inactive) | 3.82% (inactive) | 89% | 92.9% | -1.47% (inactive) | -2.42% (inactive)
13 | CC(NC(=O)Nc1nccs1)(C(F)(F)F)C(F)(F)F | 102% | 83.5% (inactive) | 102% (inactive) | 103% (inactive) | 99.7% (inactive) | 3.42% (inactive) | 96.2% | 99.7% | -7.26% (inactive) | -6.51% (inactive)
14 | CCOc1ccc(C(=O)Nc2ccc(N3CCN(C)CC3)cc2)cc1Br | 114% | 93% (inactive) | 114% (inactive) | 2.57% (active) | 81.8% (inactive) | 10.2% (inactive) | 71.7% | 81.8% | -4.67% (inactive) | 12.1% (inactive)
15 | CCOc1cc(C2C(C(=O)OC(C)C)=C(C)N=C3SCCC(=O)N32)ccc1OC(C)=O (stereo not given) | 93% | 78.5% (inactive) | 93% (inactive) | 96.5% (inactive) | 93.3% (inactive) | 3.33% (inactive) | 89.9% | 93.3% | -2.89% (inactive) | 2.18% (inactive)
16 | COc1ccccc1N1CC(C(=O)Nc2cccc(C(=O)O)c2)CC1=O (stereo not given) | 98% | 103% (inactive) | 98% (inactive) | 95.4% (inactive) | 94.1% (inactive) | -5.46% (inactive) | 99.6% | 94.1% | 3.07% (inactive) | -7.58% (inactive)
